Legend:
[1] = Antileukemic activity against Murine P388 lymphocytic leukemia, body weight difference of the test animals compared to control group A animals at a dose of 50 mg/kg; assay type: functional, Mus musculus; parameters: unit not given here
In short: (§1)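 CD2F1 mice implanted intraperitoneally with ascitic fluid carrying ca. 1×10^6 P388 cells, under the NCI protocol. Dosing was intraperitoneal, starting 24 h after inoculation, then every 24 h for five doses in total. The body weight difference of treated mice is taken against untreated controls. Toxicity day survivors are the mice alive at day five out of those tested.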

[2] = Antileukemic activity against Murine P388 lymphocytic leukemia, body weight difference of the test animals compared to control group A animals at a dose of 6.25 mg/kg; assay type: functional, Mus musculus; in short: as §1
[3] = Antileukemic activity against Murine P388 lymphocytic leukemia, body weight difference of the test animals compared to control group B animals at a dose of 12.5 mg/kg; assay type: functional, Mus musculus; parameters: unit not given here; in short: as §1
[4] = Antileukemic activity against Murine P388 lymphocytic leukemia, body weight difference of the test animals compared to control group B animals at a dose of 25 mg/kg; assay type: functional, Mus musculus; parameters: unit not given here; in short: as §1
[5] = Antileukemic activity against Murine P388 lymphocytic leukemia, body weight difference of the test animals compared to control group B animals at a dose of 50 mg/kg; assay type: functional, Mus musculus; parameters: unit not given here; in short: as §1
[6] = Antileukemic activity against Murine P388 lymphocytic leukemia, body weight difference of the test animals compared to control group B animals at a dose of 6.25 mg/kg; assay type: functional, Mus musculus; in short: as §1
[7] = Antileukemic activity against Murine P388 lymphocytic leukemia, body weight difference of the test animals compared to control group C animals at a dose of 100 mg/kg; assay type: functional, Mus musculus; parameters: unit not given here; in short: as §1
[8] = Antileukemic activity against Murine P388 lymphocytic leukemia, body weight difference of the test animals compared to control group C animals at a dose of 50 mg/kg; assay type: functional, Mus musculus; parameters: unit not given here; in short: as §1
[9] = Antileukemic activity against Murine P388 lymphocytic leukemia, body weight difference of the test animals compared to control group C animals at a dose of 6.25 mg/kg; assay type: functional, Mus musculus; in short: as §1
[10] = Antileukemic activity against Murine P388 lymphocytic leukemia, body weight difference of the test animals compared to control group A animals at a dose of 100 mg/kg; assay type: functional, Mus musculus; parameters: unit not given here; in short: as §1
[11] = Antileukemic activity against Murine P388 lymphocytic leukemia, body weight difference of the test animals compared to control group A animals at a dose of 12.5 mg/kg; assay type: functional, Mus musculus; in short: as §1
[12] = Toxicity day survivors expressed as number of animals that survived to day five/ number of test animals under control group A at a dose of 6.25 mg/kg; 6 survived out of 6; assay type: functional, Mus musculus
[13] = Toxicity day survivors expressed as number of animals that survived to day five/ number of test animals under control group B at a dose of 12.5 mg/kg; 6 survived out of 6; assay type: functional, Mus musculus
[14] = Antileukemic activity against Murine P388 lymphocytic leukemia and toxicity day survivors expressed as number of animals that survived to day five/ number of test animals under control group C at a dose of 50 mg/kg; 6 survived out of 6; assay type: functional, Mus musculus
[15] = Toxicity day survivors expressed as number of animals that survived to day five/ number of test animals under control group A at a dose of 100 mg/kg; 6 survived out of 6; assay type: functional, Mus musculus
[16] = Toxicity day survivors expressed as number of animals that survived to day five/ number of test animals under control group A at a dose of 12.5 mg/kg; 6 survived out of 6; assay type: functional, Mus musculus
[17] = Toxicity day survivors expressed as number of animals that survived to day five/ number of test animals under control group A at a dose of 25 mg/kg; 6 survived out of 6; assay type: functional, Mus musculus
[18] = Percent increase in life span of test animals compared to untreated tumor-bearing control group C animals at a dose of 100 mg/kg; assay type: functional; details: Mus musculus
[19] = Log cell population relative to cell population at the beginning of treatment compared to control group C at a dose of 100 mg/kg; assay type: functional, Mus musculus
[20] = Antileukemic activity against Murine P388 lymphocytic leukemia and toxicity day survivors expressed as number of animals that survived to day five/ number of test animals under control group B at a dose of 25 mg/kg; 6 survived out of 6; assay type: functional, Mus musculus
[21] = Percent increase in life span of test animals compared to untreated tumor-bearing control group C animals at a dose of 6.25 mg/kg; assay type: functional; details: Mus musculus
[22] = Toxicity day survivors expressed as number of animals that survived to day five/ number of test animals under control group B at a dose of 50 mg/kg; 6 survived out of 6; assay type: functional, Mus musculus
[23] = Toxicity day survivors expressed as number of animals that survived to day five/ number of test animals under control group C at a dose of 25 mg/kg; 6 survived out of 6; assay type: functional, Mus musculus
[24] = Toxicity day survivors expressed as number of animals that survived to day five/ number of test animals under control group C at a dose of 6.25 mg/kg; 6 survived out of 6; assay type: functional, Mus musculus
[25] = Percent increase in life span of test animals compared to untreated tumor-bearing control group A animals at a dose of 100 mg/kg; assay type: functional; details: Mus musculus
[26] = Percent increase in life span of test animals compared to untreated tumor-bearing control group A animals at a dose of 12.5 mg/kg; assay type: functional; details: Mus musculus
[27] = Percent increase in life span of test animals compared to untreated tumor-bearing control group A animals at a dose of 25 mg/kg; assay type: functional; details: Mus musculus
[28] = Percent increase in life span of test animals compared to untreated tumor-bearing control group A animals at a dose of 6.25 mg/kg; assay type: functional; details: Mus musculus
[29] = Percent increase in life span of test animals compared to untreated tumor-bearing control group B animals at a dose of 100 mg/kg; assay type: functional; details: Mus musculus
[30] = Percent increase in life span of test animals compared to untreated tumor-bearing control group B animals at a dose of 25 mg/kg; assay type: functional; details: Mus musculus
P388 [31] = assay: Percent increase in life span of test animals compared to untreated tumor-bearing control group B animals at a dose of 50 mg/kg; assay type: functional; details: Mus musculus
[32] = Percent increase in life span of test animals compared to untreated tumor-bearing control group B animals at a dose of 6.25 mg/kg; assay type: functional; details: Mus musculus
P388 [33] = assay: Log cell population relative to cell population at the beginning of treatment compared to control group A at a dose of 25 mg/kg; assay type: functional, Mus musculus
P388 [34] = assay: Log cell population relative to cell population at the beginning of treatment compared to control group B at a dose of 12.5 mg/kg; assay type: functional, Mus musculus
P388 [35] = assay: Log cell population relative to cell population at the beginning of treatment compared to control group B at a dose of 25 mg/kg; assay type: functional, Mus musculus
P388 [36] = assay: Log cell population relative to cell population at the beginning of treatment compared to control group B at a dose of 50 mg/kg; assay type: functional, Mus musculus
P388 [37] = assay: Log cell population relative to cell population at the beginning of treatment compared to control group C at a dose of 12.5 mg/kg; assay type: functional, Mus musculus
P388 [38] = assay: Log cell population relative to cell population at the beginning of treatment compared to control group C at a dose of 25 mg/kg; assay type: functional, Mus musculus
P388 [39] = assay: Log cell population relative to cell population at the beginning of treatment compared to control group C at a dose of 50 mg/kg; assay type: functional, Mus musculus
P388 [40] = assay: Log cell population relative to cell population at the beginning of treatment compared to control group C at a dose of 6.25 mg/kg; assay type: functional, Mus musculus

Q: For `CC(C)NC(=O)OCc1c(COC(=O)NC(C)C)c(-c2ccc(Cl)c(Cl)c2)n2c1CCC2`, which BWD [1] is on record?
A: Its BWD is -2.6.

Q: What about the BWD [2] of the same compound?
A: The BWD was 0.

Q: And the BWD [3]?
A: The BWD was -1.9.

Q: What about the BWD [4] of the same compound?
A: The BWD was -2.2.

Q: What about the BWD [5] of the same compound?
A: The BWD was -3.1.

Q: And the BWD [6]?
A: Its BWD is -0.5.

Q: And the BWD [7]?
A: Its BWD is -2.6.

Q: And the BWD [8]?
A: The BWD was -1.8.

Q: And the BWD [9]?
A: Its BWD is -1.1.

Q: What about the BWD [10] of the same compound?
A: Its BWD is -4.2.

Q: And the BWD [11]?
A: The BWD was -0.6.

Q: What about the TDS [12] of the same compound?
A: Its TDS is 6.

Q: What about the TDS [13] of the same compound?
A: Its TDS is 6.

Q: And the TDS [14]?
A: The TDS was 6.

Q: What about the TDS [15] of the same compound?
A: Its TDS is 6.

Q: What about the TDS [16] of the same compound?
A: Its TDS is 6.

Q: And the TDS [17]?
A: Its TDS is 6.

Q: What about the ILS at 100 mg/kg [18] of the same compound?
A: The ILS at 100 mg/kg was 123%.

Q: What about the KE [19] of the same compound?
A: Its KE is over 6.68.

Q: And the TDS [20]?
A: The TDS was 6.

Q: And the ILS at 6.25 mg/kg [21]?
A: Its ILS at 6.25 mg/kg is 26%.

Q: And the TDS [22]?
A: Its TDS is 6.

Q: What about the TDS [23] of the same compound?
A: Its TDS is 6.

Q: What about the TDS [24] of the same compound?
A: The TDS was 6.

Q: What about the ILS at 100 mg/kg [25] of the same compound?
A: Its ILS at 100 mg/kg is 48%.

Q: And the ILS at 12.5 mg/kg [26]?
A: Its ILS at 12.5 mg/kg is 56%.

Q: What about the ILS at 25 mg/kg [27] of the same compound?
A: Its ILS at 25 mg/kg is 75%.

Q: What about the ILS at 6.25 mg/kg [28] of the same compound?
A: Its ILS at 6.25 mg/kg is 51%.

Q: What about the ILS at 100 mg/kg [29] of the same compound?
A: Its ILS at 100 mg/kg is -14%.

Q: And the ILS at 25 mg/kg [30]?
A: Its ILS at 25 mg/kg is 66%.

Q: And the ILS at 50 mg/kg (P388 [31])?
A: Its ILS at 50 mg/kg is 95%.

Q: What about the ILS at 6.25 mg/kg [32] of the same compound?
A: The ILS at 6.25 mg/kg was 41%.

Q: And the KE (P388 [33])?
A: Its KE is 2.81.

Q: What about the KE (P388 [34]) of the same compound?
A: The KE was 1.08.

Q: What about the KE (P388 [35]) of the same compound?
A: The KE was 3.01.

Q: And the KE (P388 [36])?
A: The KE was 5.71.

Q: And the KE (P388 [37])?
A: Its KE is -0.07.

Q: And the KE (P388 [38])?
A: Its KE is 1.85.

Q: What about the KE (P388 [39]) of the same compound?
A: The KE was 5.27.

Q: What about the KE (P388 [40]) of the same compound?
A: Its KE is -0.55.
